Assay results taken from ChEMBL document CHEMBL1131508, “Spiro[1H-indene-1,4'-piperidine] derivatives as potent and selective non-peptide human somatostatin receptor subtype 2 (sst2) agonists” (J Med Chem, 1998).

What was measured:
Format in all cases: cell-based
[1] = molecular target: Somatostatin receptor type 2 (Homo sapiens, UniProt P30874); test: Binding affinity towards human sst2 receptor expressed in CHO-K1 cells
How it was run: (§1)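 Competitive radioligand binding. Each point was run in triplicate, and each compound was tested in at least two separate experiments.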

[2] = molecular target: Somatostatin receptor type 5 (Homo sapiens, UniProt P35346); test: Binding affinity towards human sst5 receptor expressed in CHO-K1 cells
How it was run: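 Radioligand was labelled SRIF28. Points were run in triplicate, with at least two independent experiments per compound.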

[3] = molecular target: Somatostatin receptor type 4 (Homo sapiens, UniProt P31391); test: Binding affinity towards human sst4 receptor expressed in CHO-K1 cells; how it was run: as §1
[4] = molecular target: Somatostatin receptor type 3 (Homo sapiens, UniProt P32745); test: Binding affinity towards human sst3 receptor expressed in CHO-K1 cells; how it was run: as §1
[5] = molecular target: Somatostatin receptor type 1 (Homo sapiens, UniProt P30872); test: Binding affinity towards human sst1 receptor expressed in CHO-K1 cells; how it was run: as §1
Chain of Somatostatin receptor type 1 (P30872 whole entry): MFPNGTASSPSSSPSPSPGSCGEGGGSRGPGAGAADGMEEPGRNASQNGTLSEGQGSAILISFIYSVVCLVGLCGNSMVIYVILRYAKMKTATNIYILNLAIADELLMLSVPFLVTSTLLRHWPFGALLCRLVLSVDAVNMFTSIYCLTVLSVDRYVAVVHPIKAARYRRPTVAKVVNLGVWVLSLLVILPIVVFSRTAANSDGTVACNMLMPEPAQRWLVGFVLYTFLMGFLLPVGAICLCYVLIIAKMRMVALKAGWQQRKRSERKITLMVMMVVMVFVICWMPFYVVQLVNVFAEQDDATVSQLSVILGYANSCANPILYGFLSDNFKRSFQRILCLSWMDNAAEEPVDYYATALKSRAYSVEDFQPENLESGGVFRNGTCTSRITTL

Chain of Somatostatin receptor type 5 (P35346 whole entry): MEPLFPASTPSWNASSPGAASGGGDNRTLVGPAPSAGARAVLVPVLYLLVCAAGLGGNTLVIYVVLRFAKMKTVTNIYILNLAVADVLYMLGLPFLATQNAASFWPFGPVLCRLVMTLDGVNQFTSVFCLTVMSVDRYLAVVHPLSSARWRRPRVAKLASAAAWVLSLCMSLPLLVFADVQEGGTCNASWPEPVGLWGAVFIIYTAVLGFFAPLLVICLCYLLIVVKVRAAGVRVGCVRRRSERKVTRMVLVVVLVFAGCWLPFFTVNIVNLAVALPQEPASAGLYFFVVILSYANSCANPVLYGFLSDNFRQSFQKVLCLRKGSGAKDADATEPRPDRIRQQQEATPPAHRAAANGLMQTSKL
Chain of Somatostatin receptor type 4 (P31391 whole entry): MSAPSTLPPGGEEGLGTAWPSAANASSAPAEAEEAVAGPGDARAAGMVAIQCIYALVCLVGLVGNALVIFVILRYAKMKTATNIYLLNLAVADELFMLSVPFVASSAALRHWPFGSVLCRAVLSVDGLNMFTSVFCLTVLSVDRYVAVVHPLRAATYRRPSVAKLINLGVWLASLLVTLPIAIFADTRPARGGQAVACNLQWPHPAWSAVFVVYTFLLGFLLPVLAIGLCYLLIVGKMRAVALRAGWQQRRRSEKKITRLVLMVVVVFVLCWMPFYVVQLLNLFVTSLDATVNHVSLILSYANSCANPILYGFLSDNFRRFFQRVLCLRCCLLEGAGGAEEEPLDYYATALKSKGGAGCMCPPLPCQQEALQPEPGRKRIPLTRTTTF
Chain of Somatostatin receptor type 3 (P32745 whole entry): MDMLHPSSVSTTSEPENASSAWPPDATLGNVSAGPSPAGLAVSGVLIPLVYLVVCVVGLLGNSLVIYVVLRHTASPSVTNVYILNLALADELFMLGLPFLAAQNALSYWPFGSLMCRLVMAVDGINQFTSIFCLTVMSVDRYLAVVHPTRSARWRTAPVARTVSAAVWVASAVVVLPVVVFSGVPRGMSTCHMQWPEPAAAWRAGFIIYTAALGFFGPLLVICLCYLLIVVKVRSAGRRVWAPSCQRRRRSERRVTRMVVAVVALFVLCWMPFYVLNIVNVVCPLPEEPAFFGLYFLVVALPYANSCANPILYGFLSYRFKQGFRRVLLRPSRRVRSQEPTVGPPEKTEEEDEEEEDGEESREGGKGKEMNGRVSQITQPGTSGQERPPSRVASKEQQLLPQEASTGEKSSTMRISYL
Chain of Somatostatin receptor type 2 (P30874 whole entry): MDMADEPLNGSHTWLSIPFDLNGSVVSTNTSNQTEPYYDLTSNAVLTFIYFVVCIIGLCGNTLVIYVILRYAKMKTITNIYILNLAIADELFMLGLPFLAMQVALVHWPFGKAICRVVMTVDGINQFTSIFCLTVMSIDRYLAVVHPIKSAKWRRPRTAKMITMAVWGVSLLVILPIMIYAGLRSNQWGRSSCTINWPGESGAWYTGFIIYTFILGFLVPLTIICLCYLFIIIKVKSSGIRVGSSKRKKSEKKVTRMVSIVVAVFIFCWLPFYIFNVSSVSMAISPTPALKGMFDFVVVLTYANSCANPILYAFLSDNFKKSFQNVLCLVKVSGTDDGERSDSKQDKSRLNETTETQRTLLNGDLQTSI

NCCCCC(NC(=O)[C@@H](Cc1c[nH]c2ccccc12)NC(=O)N1CCC2(C=Cc3ccccc32)CC1)C(N)=O (some centres undefined)
Ki [1]: 53 nM

NCCCCCNC(=O)[C@@H](Cc1c[nH]c2ccccc12)NC(=O)N1CCC2(C=Cc3ccccc32)CC1
Ki [2]: > 10000 nM | Ki [3]: 6840 nM | Ki [4]: 2570 nM | Ki [1]: 46 nM | Ki [5]: 5380 nM

NCCCCNC(=O)C(Cc1c[nH]c2ccccc12)NC(=O)N1CCC2(C=Cc3ccccc32)CC1 (centres undefined)
Ki [2]: > 10000 nM | Ki [3]: > 10000 nM | Ki [4]: 5690 nM | Ki [5]: 4260 nM

NCCCNC(=O)[C@H](Cc1c[nH]c2ccccc12)NC(=O)N1CCC2(C=Cc3ccccc32)CC1
Ki [1]: 815 nM

NCC1CCCC(CNC(=O)[C@H](Cc2c[nH]c3ccccc23)NC(=O)N2CCC3(C=Cc4ccccc43)CC2)C1 (some centres undefined)
Ki [2]: 5020 nM | Ki [3]: 2480 nM | Ki [4]: 3610 nM | Ki [1]: 4 nM | Ki [5]: 537 nM

NCCCCCCNC(=O)[C@H](Cc1c[nH]c2ccccc12)NC(=O)N1CCC2(C=Cc3ccccc32)CC1
Ki [1]: 225 nM

NC[C@H]1CCC[C@@H](CNC(=O)[C@H](Cc2c[nH]c3ccccc23)NC(=O)N2CCC3(C=Cc4ccccc43)CC2)C1
Ki [2]: 3320 nM | Ki [3]: 2180 nM | Ki [4]: 3690 nM | Ki [1]: 20 nM | Ki [5]: 2430 nM

NCCCCC(NC(=O)[C@H](Cc1c[nH]c2ccccc12)NC(=O)N1CCC2(C=Cc3ccccc32)CC1)C(=O)O (some centres undefined)
Ki [1]: 1110 nM

NC[C@@H]1CCC[C@H](CNC(=O)[C@H](Cc2c[nH]c3ccccc23)NC(=O)N2CCC3(C=Cc4ccccc43)CC2)C1
Ki [2]: 4470 nM | Ki [3]: 2000 nM | Ki [4]: 2950 nM | Ki [1]: 1.6 nM | Ki [5]: 1740 nM

C[C@@H](O)[C@@H]1NC(=O)[C@H](Cc2ccccc2)NC(=O)[C@@H]2CCCN2C(=O)[C@H](Cc2ccc(O)cc2)NC(=O)[C@@H](Cc2c[nH]c3ccccc23)NC(=O)[C@H](CCCCN)NC1=O (stereo in doubt)
Ki [1]: 0.5 nM
